From ChEMBL document CHEMBL4732214, “Highly Selective Y Receptor Antagonist Binds in an Allosteric Binding Pocket” (J Med Chem, 2021) come the findings set out here.

The term IC50 denotes the concentration that inhibits the measured activity by half. By Kb is commonly meant the equilibrium dissociation constant of an antagonist, usually derived from a functional assay. As usually defined, the pKb is −log10 of the Kb, conventionally taken in molar units.

Assay [1] has as its system COS7. Description: Allosteric antagonist activity at human NPY4R L7.36 position mutant expressed in COS7 cells co-expressing Gqi5-alpha assessed as inhibition of PP-induced Ca2+ flux by Fluo-2 AM dye based fluorescent assay. Format: cell-based. In outline:
(§1)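 COS7 cells transiently cotransfected overnight with 3 μg receptor-eYFP variant plasmid and 1 μg Δ6Gαqi4myr, reseeded next day. Fluo2-AM (2.4 μM) Ca²⁺ assay in HBSS/HEPES/probenecid pH 7.4. Compound concentration series added after 20 s baseline, PP at EC80 added 110 s later. Responses as x-fold over basal, normalized to 1 μM PP. N ≥ 3.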
(Calcium flux is commonly read through the fluorescence of an indicator in the cells.)

For assay [2], the system named is COS7. Put plainly: Allosteric antagonist activity at human NPY4R Q3.32 position mutant expressed in COS7 cells co-expressing Gqi5-alpha assessed as inhibition of PP-induced Ca2+ flux by Fluo-2 AM dye based fluorescent assay. Format: cell-based. The method, boiled down:
as §1

The subject of assay [3] is COS7. Description: Allosteric antagonist activity at human NPY4R Y1.39 position mutant expressed in COS7 cells co-expressing Gqi5-alpha assessed as inhibition of PP-induced Ca2+ flux by Fluo-2 AM dye based fluorescent assay. Format: cell-based. Conditions: dose 15.0 µM. In outline: as §1
Assay [4] concerns the target T1, Neuropeptide Y receptor type 4 (Homo sapiens, UniProt P50391). Put plainly: Allosteric antagonist activity at […]-tagged human NPY4R expressed in COS7 cells co-expressing Gqi5-alpha assessed as inhibition of PP-induced inositol phosphate accumulation by IP-one assay. Format: functional, cell-based. To be noted: filed as allosteric antagonist. The method, boiled down: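 IP-One Gq HTRF assay in COS7 cells stably expressing Y4R-eYFP and Δ6Gαqi4myr, 8000 cells/well seeded overnight. Compound or DMSO added, then PP stimulation in HBSS + 20 mM LiCl for 1 h at 37 °C. Cells lysed with kit antibody reagents. Emission read at 665 and 620 nm.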

Assay [5] has as its target Neuropeptide Y receptor type 4 (Mus musculus). Put plainly: Allosteric antagonist activity at NPY4R in mouse descending colon mucosa assessed as reduction in rPP-induced ion transport by electrophysiology.
Assay [6] has as its system COS7. Description: Allosteric antagonist activity at human NPY4R Q2.58 position mutant expressed in COS7 cells co-expressing Gqi5-alpha assessed as inhibition of PP-induced Ca2+ flux by Fluo-2 AM dye based fluorescent assay. Format: cell-based. The method, boiled down: as §1
The test system of assay [7] is COS7. Description: Allosteric antagonist activity at human NPY4R A3.29 position mutant expressed in COS7 cells co-expressing Gqi5-alpha assessed as inhibition of PP-induced Ca2+ flux by Fluo-2 AM dye based fluorescent assay. Format: cell-based. The method, boiled down: as §1
Assay [8] concerns the target T1, Neuropeptide Y receptor type 4. Description: Allosteric antagonist activity at […]-tagged human NPY4R expressed in COS7 cells co-expressing Gqi5-alpha assessed as inhibition of PP-induced Ca2+ flux by Fluo-2 AM dye based fluorescent assay relative to control. Format: functional, cell-based. Conditions: read-out: IC50.
Assay [9] has as its target T2, Neuropeptide Y receptor type 1 (Mus musculus) (UniProt Q04573).
T2 sequence (whole entry): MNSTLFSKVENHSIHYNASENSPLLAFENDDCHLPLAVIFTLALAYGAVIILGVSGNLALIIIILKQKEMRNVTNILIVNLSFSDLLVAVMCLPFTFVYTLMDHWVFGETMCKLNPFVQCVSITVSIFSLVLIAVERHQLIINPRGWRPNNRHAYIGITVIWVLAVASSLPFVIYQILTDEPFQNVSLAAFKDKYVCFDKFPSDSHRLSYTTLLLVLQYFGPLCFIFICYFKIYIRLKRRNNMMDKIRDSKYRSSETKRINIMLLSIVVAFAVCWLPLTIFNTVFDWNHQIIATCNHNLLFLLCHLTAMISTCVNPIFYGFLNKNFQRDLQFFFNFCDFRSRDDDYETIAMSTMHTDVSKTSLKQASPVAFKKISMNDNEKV
Description: Allosteric antagonist activity at NPY1R in mouse descending colon mucosa assessed as reduction in PYY-induced ion transport at 0.3 to 30 uM by electrophysiology. Conditions: dose 0.3-30 µM.

Assay [10] deals with T3, Neuropeptide Y receptor type 5 (Mus musculus) (UniProt O70342).
T3 sequence (whole entry): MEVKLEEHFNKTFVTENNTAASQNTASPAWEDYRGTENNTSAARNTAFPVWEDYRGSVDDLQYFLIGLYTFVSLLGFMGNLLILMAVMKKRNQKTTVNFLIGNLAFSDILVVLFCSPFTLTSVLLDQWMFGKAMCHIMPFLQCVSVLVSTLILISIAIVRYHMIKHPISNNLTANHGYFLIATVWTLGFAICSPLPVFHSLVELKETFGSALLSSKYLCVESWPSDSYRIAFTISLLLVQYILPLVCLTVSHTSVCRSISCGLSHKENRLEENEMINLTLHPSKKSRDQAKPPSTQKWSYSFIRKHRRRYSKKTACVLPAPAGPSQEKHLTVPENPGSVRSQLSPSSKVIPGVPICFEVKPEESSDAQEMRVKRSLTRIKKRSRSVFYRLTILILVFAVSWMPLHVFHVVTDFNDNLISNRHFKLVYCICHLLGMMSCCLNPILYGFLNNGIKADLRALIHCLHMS
Put plainly: Allosteric antagonist activity at NPY5R in mouse descending colon mucosa assessed as reduction in rPP-induced ion transport at 30 uM by electrophysiology. The method, boiled down:
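Mouse descending colon mucosae (0.14 cm² exposed) in Ussing chambers, Krebs−Henseleit both sides, oxygenated, 37 °C, voltage-clamped at 0 mV. After stable basal Isc (20 min), DMSO (0.3%) or antagonist 300 nM–30 μM added basolaterally, then VIP 10 nM (10−15 min), then rPP 30 nM to lower Isc, then PYY 10 nM 15 min later. Isc changes pooled, mean ± SEM, N = 5.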

For assay [11], the target named is T4, Neuropeptide Y receptor type 2 (Mus musculus) (UniProt P97295).
T4 sequence (whole entry): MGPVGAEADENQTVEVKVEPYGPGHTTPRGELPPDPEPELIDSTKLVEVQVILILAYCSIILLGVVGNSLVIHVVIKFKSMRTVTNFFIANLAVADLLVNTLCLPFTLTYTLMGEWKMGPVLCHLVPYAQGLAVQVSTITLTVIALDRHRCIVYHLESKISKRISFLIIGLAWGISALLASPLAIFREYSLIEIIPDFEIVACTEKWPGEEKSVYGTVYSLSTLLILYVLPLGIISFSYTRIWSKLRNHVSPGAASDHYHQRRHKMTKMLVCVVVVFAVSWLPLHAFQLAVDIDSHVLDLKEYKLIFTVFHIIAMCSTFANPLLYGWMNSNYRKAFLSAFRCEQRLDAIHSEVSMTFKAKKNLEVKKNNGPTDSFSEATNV
Put plainly: Allosteric antagonist activity at NPY2R in mouse descending colon mucosa assessed as reduction in PYY-induced ion transport at 30 uM by electrophysiology.

In assay [12] the test system is COS7. Put plainly: Allosteric antagonist activity at human NPY4R Y2.64 position mutant expressed in COS7 cells co-expressing Gqi5-alpha assessed as inhibition of PP-induced Ca2+ flux by Fluo-2 AM dye based fluorescent assay. Format: cell-based. The method, boiled down:
as §1

Assay [13] concerns the target T1, Neuropeptide Y receptor type 4. Put plainly: Allosteric antagonist activity at […]-tagged human NPY4R expressed in COS7 cells co-expressing Gqi5-alpha assessed as inhibition of PP-induced Ca2+ flux by Fluo-2 AM dye based fluorescent assay. Format: functional, cell-based. Conditions: filed as allosteric antagonist.
Assay [14] concerns COS7. Put plainly: Allosteric antagonist activity at human NPY4R T2.61 position mutant expressed in COS7 cells co-expressing Gqi5-alpha assessed as inhibition of PP-induced Ca2+ flux by Fluo-2 AM dye based fluorescent assay. Format: cell-based. The method, boiled down:
as §1

Assay [15] relates to COS7. Description: Allosteric antagonist activity at human NPY4R F7.35 position mutant expressed in COS7 cells co-expressing Gqi5-alpha assessed as inhibition of PP-induced Ca2+ flux by Fluo-2 AM dye based fluorescent assay. Format: cell-based. In outline: as §1
Assay [16] has as its target T2, Neuropeptide Y receptor type 1 (Mus musculus). Description: Allosteric antagonist activity at NPY1R in mouse descending colon mucosa assessed as reduction in PYY-induced ion transport at 30 uM by electrophysiology.
Assay [17] has as its system COS7. Description: Allosteric antagonist activity at human NPY4R F4.60 position mutant expressed in COS7 cells co-expressing Gqi5-alpha assessed as inhibition of PP-induced Ca2+ flux by Fluo-2 AM dye based fluorescent assay. Format: cell-based. In outline:
as §1

The target in assay [18] is T4, Neuropeptide Y receptor type 2 (Mus musculus). Put plainly: Allosteric antagonist activity at NPY2R in mouse descending colon mucosa assessed as reduction in PYY-induced ion transport at 0.3 to 30 uM by electrophysiology. Conditions: dose 0.3-30 µM.
The test system of assay [19] is COS7. Description: Allosteric antagonist activity at human NPY4R W2.70 position mutant expressed in COS7 cells co-expressing Gqi5-alpha assessed as inhibition of PP-induced Ca2+ flux by Fluo-2 AM dye based fluorescent assay. Format: cell-based. The method, boiled down:
as §1

Assay [20] deals with COS7. Put plainly: Allosteric antagonist activity at human NPY4R S3.28 position mutant expressed in COS7 cells co-expressing Gqi5-alpha assessed as inhibition of PP-induced Ca2+ flux by Fluo-2 AM dye based fluorescent assay. Format: cell-based. In outline: as §1

Molecules are shown by their SMILES. Calls of active or inactive are those of the source. The calls are words filed in the database; no cut-off is given here.

T1 sequence (P50391 whole entry): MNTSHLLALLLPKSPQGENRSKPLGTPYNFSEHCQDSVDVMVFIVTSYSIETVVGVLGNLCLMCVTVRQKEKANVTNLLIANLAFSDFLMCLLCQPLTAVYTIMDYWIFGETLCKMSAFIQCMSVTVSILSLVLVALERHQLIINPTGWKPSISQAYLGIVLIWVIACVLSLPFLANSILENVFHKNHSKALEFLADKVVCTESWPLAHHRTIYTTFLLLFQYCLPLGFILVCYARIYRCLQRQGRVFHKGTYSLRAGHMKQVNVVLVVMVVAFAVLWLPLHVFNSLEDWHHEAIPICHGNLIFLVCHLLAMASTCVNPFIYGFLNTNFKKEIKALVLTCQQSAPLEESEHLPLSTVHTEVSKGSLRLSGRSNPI

Regarding `CS(=O)(=O)N1CCCC[C@H]1C(=O)Nc1nc2cc3c(cc2s1)OCCO3`, the inhibition entry in [1], in assay [2], in assay [3], in assay [6], in [7] and in assay [9] was “inactive” each time. For the same molecule, the inhibition result in assay [10], in assay [11], in assay [12], in assay [14], in assay [15] and in assay [16] was “inactive” each time. For the same molecule, the inhibition result in assay [17], in assay [18], in assay [19] and in [20] was “inactive” in each case. For the same molecule, the inhibition result in assay [4] is “Active”. In addition, the IC50 in assay [5] amounted to 3.8 µM; in assay [8] it was 2700 nM. The inhibition entry in [5] (filed as allosteric antagonist) and in assay [13] was “Dose-dependent effect” throughout. Moreover, in assay [13], the Kb is 380 nM. Besides, the pKb in assay [13] stood at 6.4.
